≈ marks a conversion by molar mass, not a printed value. Calls of active or inactive are those of the source. The calls are words filed in the database; no cut-off is given here.

Data on eight compounds can be found in ChEMBL document CHEMBL4004784, “Antioxidant Hydroanthraquinones from the Marine Algal-Derived Endophytic Fungus Talaromyces islandicus EN-501” (J Nat Prod, 2017).

One assay concerns Escherichia coli. The assay can be described thus: Antimicrobial activity against Escherichia coli EMBLC-1 by XTT assay. The format is functional. In outline:
(§1)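 Microplate assay on bacterial strains supplied by the Institute of Oceanology, Chinese Academy of Sciences, with chloramphenicol as the positive control.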
For orientation: Tetrazolium dyes change colour on reduction, which living cells bring about.

The subject of a further assay is Edwardsiella tarda. The assay can be described thus: Antimicrobial activity against Edwardsiella tarda QDIO-2 by XTT assay. The format is functional. In outline:
as §1

Another assay relates to Staphylococcus aureus. The assay can be described thus: Antimicrobial activity against Staphylococcus aureus EMBLC-2 by XTT assay. The format is functional. In outline: as §1
A short description of assay [1]: Antioxidant activity assessed as DPPH radical scavenging activity. The assay is classed as functional. In outline:
(§2)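 Radical scavenging of pure compounds against DPPH and ABTS radicals, run by previously published methods and reported as IC50 in μM. Positive controls were BHT for DPPH and ascorbic acid for ABTS.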

Assay [2] in a line: Antioxidant activity assessed as ABTS radical scavenging activity. The assay is classed as functional. In outline:
as §2

Assay [3] concerns A2780. The assay can be described thus: Cytotoxicity against human A2780 cells after 72 hrs by MTT assay. The assay is classed as functional, cell-based. The settings on record: A2780, 72 h.
Assay [4] can be described thus: Cytotoxicity against human A2780cis cells after 72 hrs by MTT assay. The assay is classed as functional, cell-based.
The subject of assay [5] is A2780. The assay can be described thus: Cytotoxicity against human A2780 cells at 100 uM after 72 hrs by MTT assay. The format is functional, cell-based.
Another assay relates to A2780cis. The assay can be described thus: Cytotoxicity against human A2780cis cells at 100 uM after 72 hrs by MTT assay. The assay is classed as functional, cell-based.

As usually defined, the MIC is the lowest concentration found to suppress growth. For orientation: IC50 means the point on the concentration scale where inhibition reaches its midpoint. As to `CO[C@@H]1c2c(O)cc(C)c(O)c2C(=O)[C@@H]2C[C@H](O)C[C@H](O)[C@@H]12`, the MIC result in the assay with Escherichia coli and in the assay with Edwardsiella tarda was “inactive” throughout. For the same compound, the MIC against Staphylococcus aureus was 8 mg/L (≈ 25.9 µM). Besides, the half-inhibitory concentration (IC50) was 30 µM in assay [1], 24 µM in [2], greater than 10 µM with A2780 [3] and greater than 10 µM in assay [4].

As to `O=C1c2c(O)cc(CO)c(O)c2[C@H](O)[C@H]2C[C@@H](O)CC[C@H]12`, the minimal inhibitory concentration (MIC) in the assay on Escherichia coli is 16 mg/L (≈ 54.4 µM); against Edwardsiella tarda, 32 mg/L (≈ 109 µM); with Staphylococcus aureus, 2 mg/L (≈ 6.8 µM). Further, the IC50 in [1] worked out at 31 µM; in [2], 19 µM. The outcome in the assay on A2780 [5] and in the assay on A2780cis was Active.

In the case of `Cc1cc(O)c2c(c1O)[C@H](O)[C@H]1C[C@@H](O)C[C@H](O)[C@@H]1C2=O`, the minimum inhibitory concentration (MIC) against Escherichia coli was 32 mg/L (≈ 109 µM); in the assay with Edwardsiella tarda, 64 mg/L (≈ 217 µM); in the assay with Staphylococcus aureus it was 4 mg/L (≈ 13.6 µM). In addition, the IC50 in assay [1] is 52 µM; in [2], 31 µM; in the assay on A2780 [3] it was greater than 10 µM; in assay [4] it was greater than 10 µM.

For `Cc1cc(O)c2c(c1O)[C@H](O)[C@H]1C[C@@H](O)CC[C@@H]1C2=O`, the minimal inhibitory concentration (MIC) was 64 mg/L (≈ 230 µM) against Escherichia coli and 4 mg/L (≈ 14.4 µM) against Staphylococcus aureus. Moreover, the MIC entry with Edwardsiella tarda is “inactive”. The half-maximal inhibitory concentration (IC50) is 12 µM in [1], 8.3 µM in assay [2], greater than 10 µM with A2780 [3] and greater than 10 µM in assay [4].

In the case of `O=C(N[C@H](CO)[C@H](O)c1ccc([N+](=O)[O-])cc1)C(Cl)Cl` [CHLORAMPHENICOL], the MIC against Escherichia coli was found to be 4 mg/L (≈ 12.4 µM); with Edwardsiella tarda, 2 mg/L (≈ 6.19 µM); in the assay on Staphylococcus aureus, 2 mg/L (≈ 6.19 µM).

On to `O=C1O[C@H]([C@@H](O)CO)C(O)=C1O` [ASCORBIC ACID], for which, in [2], the IC50 was determined as 16 µM.

Consider `Cc1cc(O)c2c(c1O)[C@H](O)[C@H]1C[C@@H](O)C[C@@H](O)[C@@H]1C2=O`, for which the minimum inhibitory concentration (MIC) in the assay on Escherichia coli is 32 mg/L (≈ 109 µM); against Edwardsiella tarda it was 64 mg/L (≈ 217 µM); against Staphylococcus aureus it was 4 mg/L (≈ 13.6 µM). Moreover, the IC50 was 42 µM in [1], 34 µM in assay [2], greater than 10 µM in the assay on A2780 [3] and greater than 10 µM in assay [4].

Consider `Cc1cc(C(C)(C)C)c(O)c(C(C)(C)C)c1` [BUTYLATED HYDROXYTOLUENE], for which the half-inhibitory concentration (IC50) in assay [1] is 61 µM.
